The source made the active and inactive calls. No cut-off for these calls is given here.
How the values were obtained:
Acetylcholinesterase = Acetylcholinesterase (Homo sapiens, UniProt P22303); experiment: Stability of the compound assessed as acetylcholinesterase (unknown origin)-mediated hydrolysis at 5 X 10^-3 M; type: ADME; details: 5000 µM
How it was run: (§1)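 Enzymatic hydrolysis at 5 mM compound in barbital buffer at 25°C for 20 min, pH 7.3-7.6. AChE at 0.083 U/ml or BuChE at 0.017 U/ml. Ester cleavage followed as pH change calibrated against acrylic acid. Mean ± SEM of three experiments.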

Cholinesterase = Cholinesterase (Homo sapiens, UniProt P06276); experiment: Stability of the compound assessed as butyrylcholine esterase (unknown origin)-mediated hydrolysis at 5 X 10^-3 M; type: ADME; details: 5000 µM; how it was run: as §1
Cholinesterase, sequence (P06276 whole entry): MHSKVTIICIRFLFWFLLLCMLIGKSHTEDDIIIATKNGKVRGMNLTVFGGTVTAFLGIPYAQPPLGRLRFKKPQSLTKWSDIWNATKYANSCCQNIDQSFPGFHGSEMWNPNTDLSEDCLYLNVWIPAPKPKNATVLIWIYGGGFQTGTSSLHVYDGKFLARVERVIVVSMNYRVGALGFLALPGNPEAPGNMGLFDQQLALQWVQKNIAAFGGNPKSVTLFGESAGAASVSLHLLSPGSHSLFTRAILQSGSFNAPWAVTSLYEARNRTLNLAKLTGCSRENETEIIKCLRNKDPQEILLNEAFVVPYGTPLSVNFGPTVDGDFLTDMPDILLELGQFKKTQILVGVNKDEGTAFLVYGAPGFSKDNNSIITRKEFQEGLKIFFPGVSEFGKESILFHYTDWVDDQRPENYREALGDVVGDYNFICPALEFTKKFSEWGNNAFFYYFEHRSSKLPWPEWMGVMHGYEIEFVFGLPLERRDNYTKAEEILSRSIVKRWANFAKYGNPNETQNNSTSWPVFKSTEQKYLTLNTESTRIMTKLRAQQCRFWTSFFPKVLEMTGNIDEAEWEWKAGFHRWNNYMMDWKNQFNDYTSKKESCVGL

[1] = Stability of the compound assessed as autohydrolysis at 5 X 10^-3 M at pH 7.4; type: physicochemical; details: buffer, pH 7.4, 5000 µM
How it was run: (§2)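 Autohydrolysis run at 25°C for 20 min in barbital buffer (1.5 mM sodium barbital, 0.3 mM KH2PO4, 150 mM NaCl), pH adjusted to give 7.3-7.6. Compound at 5.0 mM final, no enzyme. pH change tracked against an acrylic acid titration standard curve. Mean ± SEM, three experiments.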

[2] = Stability in chloroform-d by NMR spectroscopy; type: physicochemical
[3] = biological target: T1, Choline O-acetyltransferase (Rattus norvegicus) (UniProt P32738); experiment: Uncompetitive inhibition of Holtzman rat brain choline acetyltransferase using choline as substrate at 1 mM incubated 20 mins prior to substrate addition measured after 30 mins by LB plot using liquid scintillation counting analysis
T1 sequence (whole entry): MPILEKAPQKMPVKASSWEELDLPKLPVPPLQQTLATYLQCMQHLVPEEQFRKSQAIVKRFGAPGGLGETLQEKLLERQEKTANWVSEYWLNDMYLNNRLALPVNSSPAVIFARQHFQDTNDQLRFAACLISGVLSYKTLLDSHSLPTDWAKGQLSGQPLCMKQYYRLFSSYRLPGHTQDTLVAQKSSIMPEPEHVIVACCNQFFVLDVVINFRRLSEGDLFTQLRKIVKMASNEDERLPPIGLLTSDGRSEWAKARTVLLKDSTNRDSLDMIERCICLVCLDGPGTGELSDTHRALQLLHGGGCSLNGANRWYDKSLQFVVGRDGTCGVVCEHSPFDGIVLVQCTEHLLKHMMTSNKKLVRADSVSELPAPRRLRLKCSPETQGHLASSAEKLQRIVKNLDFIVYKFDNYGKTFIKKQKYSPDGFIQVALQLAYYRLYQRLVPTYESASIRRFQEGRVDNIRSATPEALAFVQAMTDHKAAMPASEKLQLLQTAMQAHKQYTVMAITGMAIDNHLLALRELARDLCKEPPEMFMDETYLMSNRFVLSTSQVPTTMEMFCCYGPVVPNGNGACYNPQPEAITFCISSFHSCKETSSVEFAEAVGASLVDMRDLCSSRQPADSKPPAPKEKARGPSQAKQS

[4] = Stability in D2O by NMR spectroscopy; type: physicochemical
How it was run: (§3)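 NMR spectra taken in D2O every 3 min for 1 hr. pH stayed at 9.0 (±0.5) throughout.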

[5] = biological target: T2, Choline O-acetyltransferase (Rattus norvegicus, UniProt P32738); experiment: Inhibition of Holtzman rat brain choline acetyltransferase using [1-14C-acetyl]-CoA as substrate incubated 20 mins prior to substrate addition measured after 30 mins by liquid scintillation counting analysis; details: read-out: I50
T2 sequence (P32738 whole entry): T1 sequence (whole entry)
How it was run: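 ChAc extracted from Holtzman rat brain acetone powder in ice-cold pH 7.0 phosphate medium (NaCl, EDTA, cysteine, BSA), 9000 g supernatant. Extract preincubated with inhibitor 20 min at 37°C in pH 7.0 phosphate buffer with 150 mM NaCl, 0.05 mM neostigmine, 50 mM choline. Then [1-14C-acetyl]-CoA at 0.065 mM final, 30 min at 37°C. Acetylated product by sequential anion/cation exchange and scintillation counting.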

Cavia porcellus = organism: Cavia porcellus; experiment: Inhibition of choline acetyltransferase in guinea pig ileum assessed as blockade of electrically stimulated muscle contraction after 3 hrs; type: tissue-based
How it was run: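 Guinea pig ileum on coaxial electrode in Tyrode solution, 37°C, 95% O2/5% CO2. Transmural stimulation: monophasic square pulses, 40 V supramaximal, 10 Hz, 0.5 ms, 1 s every 10 s. Contraction blockade gave ED50 with 95% confidence limits by Litchfield-Wilcoxon, N=20.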

[6] = Stability in D2O assessed every 4 mins for 1 hr by NMR spectroscopy; type: physicochemical
[7] = Half life of the compound auto-hydrolysis at 5 X 10^-3 M at pH 7.4; type: physicochemical; details: buffer; how it was run: as §2
[8] = biological target: T1, Choline O-acetyltransferase (Rattus norvegicus); experiment: Uncompetitive inhibition of Holtzman rat brain choline acetyltransferase using acetyl-CoA as substrate at 0.2 mM incubated 20 mins prior to substrate addition measured after 30 mins by LB plot using liquid scintillation counting analysis
[9] = biological target: T1, Choline O-acetyltransferase (Rattus norvegicus); experiment: Inhibition of Holtzman rat brain choline acetyltransferase using [1-14C-acetyl]-CoA as substrate at 1 mM treated with buffered solution at pH 7.4 for 3 to 60 mins prior to enzyme addition followed by 20 mins incubation prior to substrate addition […] by liquid scintillation counting analysis
[10] = biological target: T1, Choline O-acetyltransferase (Rattus norvegicus); experiment: Inhibition of Holtzman rat brain choline acetyltransferase using [1-14C-acetyl]-CoA as substrate at 1 mM incubated in un-buffered water for 24 hrs by liquid scintillation counting analysis
How it was run: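 Hydration product made by keeping compound in unbuffered water for 24 hr, then run at 1.0 mM in the standard rat brain ChAc radioassay: 20 min preincubation at 37°C, 0.065 mM [1-14C-acetyl]-CoA, 30 min, ion-exchange then scintillation counting.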

[11] = Stability in aqueous medium by NMR spectroscopy; type: physicochemical; details: buffer; how it was run: as §3
[12] = Dissociation constant, pKa of the compound; type: physicochemical
[13] = biological target: T1, Choline O-acetyltransferase (Rattus norvegicus); experiment: Reversible inhibition of Holtzman rat brain choline acetyltransferase using [1-14C-acetyl]-CoA as substrate at 5 X 10^-4 M incubated 20 mins prior to substrate addition measured after 30 mins by liquid scintillation counting analysis
How it was run: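 Reversibility test at 5 × 10^-4 M inhibitor with enzyme varied from 10 to 30 mg acetone powder per ml. Rat brain extract preincubated 20 min at 37°C, then [14C]acetyl-CoA radioassay for 30 min with scintillation counting. Mean of three experiments ± SEM.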

Lithobates pipiens [14] = experiment: Inhibition of choline acetyltransferase in frog sciatic nerve-gastrocnemius muscle assessed as blockade of electrically stimulated muscle contraction after 3 hrs; type: tissue-based
How it was run: (§4)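 Rana pipiens sciatic nerve-gastrocnemius (20-25 g frogs) in frog Ringer, 25°C, 95% O2/5% CO2. Nerve stimulated at 7 V, 0.5 ms, 250 Hz for 0.1 s every 10 s. Isometric contractions recorded, with washout after 10^-3 M exposure. ED50 with 95% confidence limits by Litchfield-Wilcoxon, N=16.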

Lithobates pipiens [15] = experiment: Inhibition of choline acetyltransferase in frog sciatic nerve-gastrocnemius muscle assessed as blockade of electrically stimulated muscle contraction at 10^-3 M incubated for 3 hrs followed by compound washout; type: tissue-based; how it was run: as §4
[16] = Stability in Me2SO-d6 by NMR spectroscopy; type: physicochemical
[17] = biological target: T2, Choline O-acetyltransferase; experiment: Inhibition of Holtzman rat brain choline acetyltransferase using [1-14C-acetyl]-CoA as substrate at 1 mM incubated 20 mins prior to substrate addition measured after 30 mins by liquid scintillation counting analysis; details: read-out: I50

Acetylcholinesterase, sequence (P22303 whole entry): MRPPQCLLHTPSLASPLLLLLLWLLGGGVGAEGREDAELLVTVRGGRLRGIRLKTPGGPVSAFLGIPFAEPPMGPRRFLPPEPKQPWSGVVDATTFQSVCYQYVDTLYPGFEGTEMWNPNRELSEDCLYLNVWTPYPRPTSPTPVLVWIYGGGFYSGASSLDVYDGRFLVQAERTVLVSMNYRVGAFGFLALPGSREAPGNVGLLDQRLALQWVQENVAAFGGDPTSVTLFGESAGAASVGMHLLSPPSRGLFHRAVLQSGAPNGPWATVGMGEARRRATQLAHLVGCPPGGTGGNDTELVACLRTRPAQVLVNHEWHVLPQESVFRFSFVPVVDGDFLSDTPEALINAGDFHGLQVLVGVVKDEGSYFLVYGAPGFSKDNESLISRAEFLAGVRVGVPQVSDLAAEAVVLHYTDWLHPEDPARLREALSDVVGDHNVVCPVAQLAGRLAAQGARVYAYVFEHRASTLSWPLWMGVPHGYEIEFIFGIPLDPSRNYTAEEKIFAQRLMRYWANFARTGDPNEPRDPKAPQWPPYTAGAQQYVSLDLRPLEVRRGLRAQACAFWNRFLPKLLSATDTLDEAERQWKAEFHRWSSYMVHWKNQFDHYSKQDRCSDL

| IC50 [17] | Structure (SMILES) | Drug degradation (Acetylcholinesterase) | Drug degradation (Cholinesterase) | Drug degradation [1] | Stability [2] | inhibition [3] | Stability [4] | IC50 [5] | ED50 (Cavia porcellus) | Stability [6] | half-life at 5000 µM [7] | inhibition [8] | inhibition [9] | inhibition [10] | Stability [11] | pKa [12] | inhibition [13] | ED50 (Lithobates pipiens [14]) | inhibition (Lithobates pipiens [15]) | Stability [16] |
| --- | --- | --- | --- | --- | --- | --- | --- | --- | --- | --- | --- | --- | --- | --- | --- | --- | --- | --- | --- | --- |
| – | CC(=O)OCC[N+](C)(C)C [ACETYLCHOLINE] | 1.46 ×10⁻⁸ mol/min | 6.57 ×10⁻⁸ mol/min | 1.75 ×10⁻⁸ mol/min | – | – | – | – | – | – | – | – | – | – | – | – | – | – | – | – |
| – | C=CC(=O)OCCN(C)C | 0.07 ×10⁻⁸ mol/min | 0.06 ×10⁻⁸ mol/min | 1.75 ×10⁻⁸ mol/min | Stable | Active | Stable | 502 µM | 1.21 ×10⁻⁴ M | Stable | 24 h | Active | Active | inactive | Unstable | 8.6 | Active | 5.05 ×10⁻⁴ M | Active | Stable |
| < 200 µM | C=CC(=O)O [ACRYLIC ACID] | – | – | – | – | – | – | – | – | – | – | – | – | – | – | – | – | – | – | – |
